According to ChEMBL document CHEMBL1137665, “Antistaphylococcal activity of CG400549, a new experimental FabI inhibitor, compared with that of other agents” (2007):
Values after ≈ are worked out from the molar mass of the structure shown.

Legend:
Format in all cases: functional
Staphylococcus aureus [1] = test: Antimicrobial activity against methicillin-susceptible Staphylococcus aureus 540 by agar dilution CLSI method
Procedure, shortened: (§1)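 CLSI agar dilution MIC against S. aureus clinical isolates. Calcium was added to the medium for daptomycin testing. Vancomycin plates were read after a full 24-h incubation.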

Staphylococcus aureus [2] = test: Antimicrobial activity against methicillin-susceptible Staphylococcus aureus 540 after single-step resistance selection by agar dilution CLSI method
Procedure, shortened: (§2)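 Single-step selection on drug-containing agar across 10 strains (2 MSSA, 8 MRSA, including VRSA and VISA). Colonies arising on confluent background growth were retested by CLSI agar dilution MIC. Resistance was defined as an MIC more than 4× the parent MIC.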

Staphylococcus aureus [3] = test: Antimicrobial activity against methicillin-susceptible Staphylococcus aureus by agar dilution CLSI method; procedure, shortened: as §1
Staphylococcus aureus [4] = test: Antimicrobial activity against vancomycin-resistant Staphylococcus aureus 510 Hershey after 14 passages with quinupristin-dalfopristin measured after 10 antibiotic-free subculture by multi-step resistance selection technique
Procedure, shortened: (§3)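 Multistep-selected mutants (daily passage at subinhibitory drug levels) then subcultured 10 times daily on antibiotic-free medium; MIC redetermined afterwards and compared with the MIC recorded at the end of selection; clone identity to parent checked by pulsed-field gel electrophoresis.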

Staphylococcus aureus [5] = test: Antimicrobial activity against panton-valentine leukocidin-positive community-acquired methicillin-resistant Staphylococcus aureus 490 by agar dilution CLSI method
Procedure, shortened: (§4)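 Agar dilution MIC per CLSI methodology; calcium supplemented for daptomycin testing; vancomycin plates read after a full 24-h incubation.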

Staphylococcus aureus [6] = test: Antimicrobial activity against vancomycin-intermediate Staphylococcus aureus 555 Hershey by agar dilution CLSI method; procedure, shortened: as §4
Staphylococcus aureus [7] = test: Antimicrobial activity against methicillin and vancomycin-resistant Staphylococcus aureus 510 after single-step resistance selection by agar dilution CLSI method; procedure, shortened: as §2
Staphylococcus aureus [8] = test: Antimicrobial activity against panton-valentine leukocidin-positive community-acquired methicillin-resistant Staphylococcus aureus 490 after 17 passages with CG400549 measured after 10 antibiotic-free subculture by multi-step resistance selection technique; procedure, shortened: as §3
Staphylococcus aureus [9] = test: Antimicrobial activity against methicillin and vancomycin-resistant Staphylococcus aureus 509 after single-step resistance selection by agar dilution CLSI method; procedure, shortened: as §2
Staphylococcus aureus [10] = test: Antimicrobial activity against methicillin-resistant Staphylococcus aureus by agar dilution CLSI method; procedure, shortened: as §1
Staphylococcus aureus [11] = test: Antimicrobial activity against panton-valentine leukocidin-positive community-acquired methicillin-resistant Staphylococcus aureus 490 after 14 passages with daptomycin measured after 10 antibiotic-free subculture by multi-step resistance selection technique; procedure, shortened: as §3
Staphylococcus aureus [12] = test: Antimicrobial activity against methicillin-resistant Staphylococcus aureus 547 after 21 passages with quinupristin-dalfopristin measured after 10 antibiotic-free subculture by multi-step resistance selection technique
Procedure, shortened: (§5)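 Mutants from multistep daily serial passage in subinhibitory drug were then subcultured daily 10 times on antibiotic-free medium. MIC was redetermined after these subcultures to assess stability. Clone identity was checked by pulsed-field gel electrophoresis.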

Staphylococcus aureus [13] = test: Antimicrobial activity against methicillin-resistant Staphylococcus aureus 525 by agar dilution CLSI method; procedure, shortened: as §1
Staphylococcus aureus [14] = test: Antimicrobial activity against methicillin-resistant Staphylococcus aureus 547 after 48 passages with Linezolid measured after 10 antibiotic-free subculture by multi-step resistance selection technique; procedure, shortened: as §5
Staphylococcus aureus [15] = test: Antimicrobial activity against methicillin-susceptible Staphylococcus aureus 540 after 16 passages with quinupristin-dalfopristin measured after 10 antibiotic-free subculture by multi-step resistance selection technique; procedure, shortened: as §5
Staphylococcus aureus [16] = test: Antimicrobial activity against methicillin-resistant Staphylococcus aureus 525 after single-step resistance selection by agar dilution CLSI method; procedure, shortened: as §2
Staphylococcus aureus [17] = test: Antimicrobial activity against methicillin-resistant Staphylococcus aureus 547 after single-step resistance selection by agar dilution CLSI method; procedure, shortened: as §2
Staphylococcus aureus [18] = test: Antimicrobial activity against vancomycin-intermediate Staphylococcus aureus 555 Hershey after 20 passages with quinupristin-dalfopristin measured after 10 antibiotic-free subculture by multi-step resistance selection technique; procedure, shortened: as §3
Staphylococcus aureus [19] = test: Antimicrobial activity against panton-valentine leukocidin-negative community-acquired methicillin-resistant Staphylococcus aureus 481 after 16 passages with quinupristin-dalfopristin measured after 10 antibiotic-free subculture by multi-step resistance selection technique; procedure, shortened: as §5
Staphylococcus aureus [20] = test: Antimicrobial activity against methicillin-resistant Staphylococcus aureus 547 after 21 passages with daptomycin measured after 10 antibiotic-free subculture by multi-step resistance selection technique; procedure, shortened: as §5
Staphylococcus aureus [21] = test: Antimicrobial activity against methicillin-resistant Staphylococcus aureus 490 after single-step resistance selection by agar dilution CLSI method; procedure, shortened: as §2
Staphylococcus aureus [22] = test: Antimicrobial activity against vancomycin-resistant Staphylococcus aureus 509 Michigan after 20 passages with daptomycin measured after 10 antibiotic-free subculture by multi-step resistance selection technique; procedure, shortened: as §3
Staphylococcus aureus [23] = test: Antimicrobial activity against vancomycin-intermediate Staphylococcus aureus 504 after 22 passages with Linezolid measured after 10 times antibiotic-free subculture by multi-step resistance selection technique; procedure, shortened: as §3
Staphylococcus aureus [24] = test: Antimicrobial activity against methicillin-resistant vancomycin-intermediate Staphylococcus aureus 504 after single-step resistance selection by agar dilution CLSI method; procedure, shortened: as §2
Staphylococcus aureus [25] = test: Antimicrobial activity against panton-valentine leukocidin-negative community-acquired methicillin-resistant Staphylococcus aureus 481 after 37 passages with Linezolid measured after 10 antibiotic-free subculture by multi-step resistance selection technique; procedure, shortened: as §5
Staphylococcus aureus [26] = test: Antimicrobial activity against methicillin-resistant vancomycin-intermediate Staphylococcus aureus 555 after single-step resistance selection by agar dilution CLSI method; procedure, shortened: as §2
Staphylococcus aureus [27] = test: Antimicrobial activity against methicillin-resistant Staphylococcus aureus 525 after 14 passages with CG400549 measured after 10 antibiotic-free subculture by multi-step resistance selection technique; procedure, shortened: as §5
Staphylococcus aureus [28] = test: Antimicrobial activity against methicillin-resistant Staphylococcus aureus 481 after single-step resistance selection by agar dilution CLSI method; procedure, shortened: as §2
Staphylococcus aureus [29] = test: Antimicrobial activity against panton-valentine leukocidin-negative community-acquired methicillin-resistant Staphylococcus aureus 481 after 14 passages with CG400549 measured after 10 antibiotic-free subculture by multi-step resistance selection technique; procedure, shortened: as §5
Staphylococcus aureus [30] = test: Antimicrobial activity against methicillin-susceptible Staphylococcus aureus 543 after 14 passages with CG400549 measured after 10 antibiotic-free subculture by multi-step resistance selection technique; procedure, shortened: as §5
Staphylococcus aureus [31] = test: Antimicrobial activity against methicillin-susceptible Staphylococcus aureus 543 after single-step resistance selection by agar dilution CLSI method; procedure, shortened: as §2
Staphylococcus aureus [32] = test: Antimicrobial activity against methicillin-susceptible Staphylococcus aureus 540 after 14 passages with CG400549 measured after 10 antibiotic-free subculture by multi-step resistance selection technique; procedure, shortened: as §5
Staphylococcus aureus [33] = test: Antimicrobial activity against panton-valentine leukocidin-negative community-acquired methicillin-resistant Staphylococcus aureus 481 by agar dilution CLSI method; procedure, shortened: as §1
Staphylococcus aureus [34] = test: Antimicrobial activity against methicillin-resistant Staphylococcus aureus 547 after 14 passages with CG400549 measured after 10 antibiotic-free subculture by multi-step resistance selection technique; procedure, shortened: as §5
Staphylococcus aureus [35] = test: Antimicrobial activity against vancomycin-resistant Staphylococcus aureus 510 Hershey by agar dilution CLSI method; procedure, shortened: as §4
Staphylococcus aureus [36] = test: Antimicrobial activity against vancomycin-resistant Staphylococcus aureus 510 Hershey after 14 passages with CG400549 measured after 10 antibiotic-free subculture by multi-step resistance selection technique; procedure, shortened: as §3
Staphylococcus aureus [37] = test: Antimicrobial activity against panton-valentine leukocidin-positive community-acquired methicillin-resistant Staphylococcus aureus 490 after 23 passages with quinupristin-dalfopristin measured after 10 antibiotic-free subculture by multi-step resistance selection technique; procedure, shortened: as §3
Staphylococcus aureus [38] = test: Antimicrobial activity against community-acquired vancomycin-intermediate Staphylococcus aureus 504 by agar dilution CLSI method; procedure, shortened: as §1

Structure (SMILES): Cc1c(N)cccc1Cn1ccc(OCCc2cccs2)cc1=O [CG-400549]
- MIC (Staphylococcus aureus [1]): 0.125 µg/mL (≈ 0.367 µM)
- MIC (Staphylococcus aureus [2]): 0.125 µg/mL (≈ 0.367 µM)
- MIC50 (Staphylococcus aureus [3]): 0.25 µg/mL (≈ 0.734 µM)
- MIC90 (Staphylococcus aureus [3]): 0.25 µg/mL (≈ 0.734 µM)
- MIC (Staphylococcus aureus [4]): 0.25 µg/mL (≈ 0.734 µM)
- MIC (Staphylococcus aureus [5]): 0.25 µg/mL (≈ 0.734 µM)
- MIC (Staphylococcus aureus [6]): 0.25 µg/mL (≈ 0.734 µM)
- MIC (Staphylococcus aureus [7]): 0.125 µg/mL (≈ 0.367 µM)
- MIC (Staphylococcus aureus [8]): 8 µg/mL (≈ 23.5 µM)
- MIC (Staphylococcus aureus [9]): 0.125 µg/mL (≈ 0.367 µM)
- MIC50 (Staphylococcus aureus [10]): 0.25 µg/mL (≈ 0.734 µM)
- MIC90 (Staphylococcus aureus [10]): 0.25 µg/mL (≈ 0.734 µM)
- MIC (Staphylococcus aureus [11]): 0.25 µg/mL (≈ 0.734 µM)
- MIC (Staphylococcus aureus [12]): 0.125 µg/mL (≈ 0.367 µM)
- MIC (Staphylococcus aureus [13]): 0.25 µg/mL (≈ 0.734 µM)
- MIC (Staphylococcus aureus [14]): 0.125 µg/mL (≈ 0.367 µM)
- MIC (Staphylococcus aureus [15]): 0.125 µg/mL (≈ 0.367 µM)
- MIC (Staphylococcus aureus [16]): 0.125 µg/mL (≈ 0.367 µM)
- MIC (Staphylococcus aureus [17]): 0.125 µg/mL (≈ 0.367 µM)
- MIC (Staphylococcus aureus [18]): 0.25 µg/mL (≈ 0.734 µM)
- MIC (Staphylococcus aureus [19]): 0.25 µg/mL (≈ 0.734 µM)
- MIC (Staphylococcus aureus [20]): 0.125 µg/mL (≈ 0.367 µM)
- MIC (Staphylococcus aureus [21]): 0.125 µg/mL (≈ 0.367 µM)
- MIC (Staphylococcus aureus [22]): 1 µg/mL (≈ 2.94 µM)
- MIC (Staphylococcus aureus [23]): 0.25 µg/mL (≈ 0.734 µM)
- MIC (Staphylococcus aureus [24]): 0.125 µg/mL (≈ 0.367 µM)
- MIC (Staphylococcus aureus [25]): 0.125 µg/mL (≈ 0.367 µM)
- MIC (Staphylococcus aureus [26]): 0.125 µg/mL (≈ 0.367 µM)
- MIC (Staphylococcus aureus [27]): 4 µg/mL (≈ 11.7 µM)
- MIC (Staphylococcus aureus [28]): 0.125 µg/mL (≈ 0.367 µM)
- MIC (Staphylococcus aureus [29]): 2 µg/mL (≈ 5.87 µM)
- MIC (Staphylococcus aureus [30]): 8 µg/mL (≈ 23.5 µM)
- MIC (Staphylococcus aureus [31]): 0.125 µg/mL (≈ 0.367 µM)
- MIC (Staphylococcus aureus [32]): 4 µg/mL (≈ 11.7 µM)
- MIC (Staphylococcus aureus [33]): 0.25 µg/mL (≈ 0.734 µM)
- MIC (Staphylococcus aureus [34]): 8 µg/mL (≈ 23.5 µM)
- MIC (Staphylococcus aureus [35]): 0.25 µg/mL (≈ 0.734 µM)
- MIC (Staphylococcus aureus [36]): 4 µg/mL (≈ 11.7 µM)
- MIC (Staphylococcus aureus [37]): 0.125 µg/mL (≈ 0.367 µM)
- MIC (Staphylococcus aureus [38]): 0.25 µg/mL (≈ 0.734 µM)
